# Shown are actives, neighbours in structure and some others; about 1.3% of the full set was active somewhere.
# RTF Ca sens act: increases calcium sensitivity of human cardiac regulated thin filaments | P19429+P45379 | IANBD-labeled TnC RTF fluorescence at EC20 calcium; 0% EC20 calcium, 100% full calcium | activation, % at 7.2 µM | hit rate 0.24% among 340,000;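 active = activation above the mean over all tested compounds plus 3 SD, cut at about 30% in these data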;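 note: rise in fluorescence read as greater calcium sensitivity of cardiac thin filaments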
# CAL PDZ FP-1: CAL PDZ (human) peptide binding inhibition; AID 602252; inhibition, % at 24.9 µM; purified CAL PDZ, TMR-peptide fluorescence polarization, 1 h; hit rate 0.92% among 300,000; Q9HD26;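 active = mean inhibition of at least 30% with at least half of replicates also reaching 30%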;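 note: 0% = DMSO neutral control and 100% = excess unlabeled competitor peptide PRC23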
# Keap1 Nrf2 FP: Keap1-Nrf2 (human) interaction inhibition; Q14145; Keap1 Kelch-Nrf2 peptide fluorescence polarization, 1536-well; inhibition, % at 9.4 µM; hit rate 0.15% among 340,000; in the data active = inhibition above about 12%;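 note: human Keap1 Kelch domain with fluorescein labeled Nrf2 9mer peptide probe; 0% = neutral control wells and 100% = peptide positive control; higher means more block of Keap1 binding to Nrf2 peptide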
# Target sequence (Q14145 whole entry, looked up, the tested form may be a part): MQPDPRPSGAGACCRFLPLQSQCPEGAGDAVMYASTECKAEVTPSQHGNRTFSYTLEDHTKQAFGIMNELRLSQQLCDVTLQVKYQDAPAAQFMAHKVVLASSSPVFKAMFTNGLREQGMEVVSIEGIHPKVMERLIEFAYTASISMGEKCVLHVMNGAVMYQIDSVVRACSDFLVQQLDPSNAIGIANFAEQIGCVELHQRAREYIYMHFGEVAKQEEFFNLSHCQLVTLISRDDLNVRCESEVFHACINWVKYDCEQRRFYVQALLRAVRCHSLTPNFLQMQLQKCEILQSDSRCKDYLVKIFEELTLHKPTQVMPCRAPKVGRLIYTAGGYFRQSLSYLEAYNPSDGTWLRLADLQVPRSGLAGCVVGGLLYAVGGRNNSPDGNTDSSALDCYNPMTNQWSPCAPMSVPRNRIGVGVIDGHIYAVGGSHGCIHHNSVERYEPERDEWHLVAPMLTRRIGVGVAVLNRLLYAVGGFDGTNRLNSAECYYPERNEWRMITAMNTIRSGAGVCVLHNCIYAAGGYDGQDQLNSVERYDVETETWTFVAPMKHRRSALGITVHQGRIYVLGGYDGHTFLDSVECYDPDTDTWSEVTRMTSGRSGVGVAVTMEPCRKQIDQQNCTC
# RTF Ca sens inh: cardiac RTF calcium desensitization | IANBD-labeled cardiac RTF, Ca2+ fluorescence | AID 493244 | hit rate 0.12% among 340,000 | inhibition, % at 7.15 µM | P19429+P45379;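 active = inhibition above the mean inhibition of all tested compounds plus 3 SD, cut at about 17% in these data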;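 note: assay run at fixed EC70 calcium of 1.6 mM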
# CAL PDZ FP-2: inhibitors of human CAL PDZ peptide binding | purified CAL PDZ, TMR-peptide fluorescence polarization, 1 h | Q9HD26 | inhibition, % at 20 µM | hit rate 0.02% among 330,000 | AID 504414;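 active = highest replicate inhibition of at least 40%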;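 note: plate controls were DMSO neutral control wells for no effect and unlabeled competitor peptide control wells for full effect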
#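 Test system: purified CerCALP PDZ construct; Compound dosing: one concentration, 20 µM compound; Also added: TMR-labelled reporter peptide T*-PRC34 bound in PDZ groove; Read-out: inhibition from polarization loss; Controls: unlabelled peptide and DMSO controls; Signal: FP readout, S and P plane fluorescence; Incubation: 1 h at RT.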
# LANA DNA inh: inhibitors of KSHV LANA C-terminal domain DNA binding | MBP-C-LANA/FAM-LBS DNA binding, fluorescence polarization | hit rate 0.078% among 340,000 | inhibition, % at 9 µM;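 active = highest replicate inhibition at or above 60% at 9 µM, even if other replicates fall short; inactive = all replicates below 60% inhibition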;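 note: 0% = neutral control wells and 100% = 4 µM acridine orange control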
# Starred values were filed as active, the others as inactive; x = no result given.
SMILES,RTF Ca sens act,CAL PDZ FP-1,Keap1 Nrf2 FP,RTF Ca sens inh,CAL PDZ FP-2,LANA DNA inh
Cn1nc(C(=O)OCC(=O)Nc2ccc(Cl)cc2Cl)c2ccccc2c1=O,-5,-2,-5,-1,0,-3
COc1cc(C2C(C#N)=C(N)N(N(C)C)C3=C2C(=O)CC(C)(C)C3)cc(OC)c1OC (centres undefined),4,44*,-2,-12,-1,1
COc1ccc(CCN(C)C(=O)C2CCN(Cc3cccc(OC)c3OC)CC2)cc1OC,2,37*,1,-10,4,4
O=C(CCCCl)Nc1nc(-c2ccc3c(c2)OCCO3)cs1,-1,7,-6,-11,-2,-1
O=C(CSc1nccc(-c2cccs2)n1)Nc1cccc(Cl)c1Cl,-3,51*,0,-2,0,1
O=C(CSc1nccc(-c2cccs2)n1)Nc1ccc(Cl)cc1,1,x,-1,-7,-3,1
CCN1CCN(CC(=O)Nc2cc(C)on2)CC1,1,-1,-4,4,0,0
Cc1cc2oc(C(=O)Nc3ccc(S(=O)(=O)Nc4ncccn4)cc3)cc(=O)c2cc1Cl,-7,90*,-2,-5,-1,0
CCOC(=O)C1C(=O)C=C(/C=C/c2ccc(N(C)C)cc2)CC1c1ccccc1 (centres undefined),108*,-4,-2,-214,0,-1
COC(=O)c1cc(S(=O)(=O)Nc2ccsc2C(=O)OC)oc1C,9,33*,-2,1,-4,0
CC(C)n1nccc1NC(=O)Nc1ccccc1,-5,-4,2,3,-2,-1
Cc1cc(C(=O)NNC(=O)/C=C/c2ccco2)c(C)o1,-5,-3,-4,1,-1,24
CC(=O)c1c(C)[nH]c(C(=O)OCC(=O)c2ccc3c(c2)NC(=O)CO3)c1C,2,81*,0,-13,-1,0
O=C(COC(=O)c1ccc[nH]c1=O)NCC1CCCO1 (centres undefined),3,56*,3,-4,0,1
Cc1c(CN2CCC(n3nccc3NC(=O)C3CC3)CC2)[nH]c2ccccc12,-2,0,3,-1,0,1
Cc1ccc(-c2cc(C(=O)Nc3ccncc3)c3ccccc3n2)cc1,-8,32*,-6,4,-4,-1
COc1ccc(NC(=O)CSCC(=O)Oc2c(OC)cccc2OC)cc1,-2,-5,-1,-9,-2,0
CC1CCN(C(=O)COC(=O)c2ccc(N3CCCC3=O)cc2)CC1,-2,46*,-1,-8,-1,0
CCSc1nnc(NC(=O)Cc2ccc(OC)c(S(=O)(=O)N3CCOCC3)c2)s1,1,39*,-4,-18,-1,0
Cc1cc(=O)n2nc(N3CCC(C(=O)NCc4cccc(Br)c4)CC3)sc2n1,-4,119*,3,-5,-1,-1
COc1ccc(S(=O)(=O)Nc2cccc3c2O[C@H](CN(C)C(=O)Nc2c(C)noc2C)[C@@H](C)CN([C@H](C)CO)C3=O)cc1,-9,-4,-3,0,0,0
N#CCC(=O)Nc1nc(-c2ccc3c(c2)OCCO3)cs1,1,74*,-11,2,0,-1
CSc1ncccc1C(=O)OCC(=O)NC1CC1,-5,-5,1,-1,0,1
Nc1ccc(C(=O)N/N=C/c2cn(Cc3ccc(F)cc3)c3ccccc23)cc1,-6,-6,4,2,0,0
Cc1cc(NC(=O)c2ccc(F)cc2)n(-c2ccccn2)n1,6,12,-3,-3,-2,0
SMILES,RTF Ca sens act,CAL PDZ FP-1,Keap1 Nrf2 FP,RTF Ca sens inh,CAL PDZ FP-2,LANA DNA inh
Cn1c(Oc2ccccc2NCc2cccc(Br)c2)cc(=O)n(C)c1=O,3,79*,-2,-4,-1,1
Cc1ccc(NC(=S)Nc2ccc(OC(F)F)c(Cl)c2)cc1F,-1,66*,3,6,0,-2
Cc1cccc(-n2cnc3c(sc4nc(N5CCOCC5)c5c(c43)CCCC5)c2=O)c1,2,60*,2,-1,-3,1
Cc1cccc(C(=O)Nc2sc(-c3ccccc3)cc2C(=O)O)c1,2,43*,-6,-4,1,2
CC(C)CNS(=O)(=O)c1cc2c3c(c1)CCC(=O)N3CCC2,0,6,0,6,-2,0
COc1ccc(C(C)NC(=O)c2ccncc2)cc1OC (centres undefined),3,76*,-7,-3,0,1
O=C(Nc1cc(Cl)cc(Cl)c1)N1CCCN(Cc2ccccc2)CC1,-30,37*,6,-11,-1,2
COc1ccc2[nH]c3c(c2c1)CCN1C(=O)C(CC(=O)NCCCn2ccnc2)C[C@H](C(=O)N2CCCCC2)[C@@]31C (some centres undefined),13,-1,1,-1,0,-1
CCCCCCn1nc(C(=O)N(CCCC)c2c(N)n(CCC)c(=O)[nH]c2=O)c2ccccc2c1=O,1,47*,-1,2,2,1
CC(C)Cc1nc2oc3c(Cl)ncnc3c2c2c1CCCC2,-5,x,2,-3,-2,1
CCNCC(=O)N1c2ccccc2CCc2ccc(NC(C)=O)cc21,3,0,-2,-5,1,0
c1ccc(Nc2ccc3c4c(cccc24)CC3)cc1,52*,6,-2,-94,-12,-1
CC1=CC2C(C3C=CC2(C)C(=O)C3(C)O)C(C)(O)C1=O (centres undefined),-5,x,2,-5,-1,-2
CCOC(=O)C1CCN(C(=O)CCS(=O)(=O)c2ccc3c(c2)n(C)c(=O)c(=O)n3C)CC1,1,52*,-5,-6,-2,-3
O=C(NCCN1CCN(C(=O)c2ccccc2Cl)CC1)C(=O)NCc1ccccc1,-5,48*,-1,-9,-1,2
O=C(COc1ccccc1)Nc1nnc(-c2ccco2)o1,2,-1,7,-5,0,0
Cc1ccc(NC(=O)CSc2nnc(COc3ccccc3F)n2N)cc1S(=O)(=O)N1CCOCC1,-2,3,-5,4,0,1
CC(C)(C)C(=O)NC(=S)Nc1ccc(S(=O)(=O)Nc2nccs2)cc1,-2,4,-9,-1,0,0
COc1ccccc1/C=c1\sc2nc(-c3ccco3)nn2c1=O,-4,-2,5,-1,-1,8
COc1ccc(OC)c(/C=C2\NC(=O)NC2=O)c1,-2,45*,1,-5,-3,-1
CC(C)n1cc(/C=C(\C#N)S(=O)(=O)c2ccccc2)c2ccccc21,1,3,-5,8,-2,1
CCCN1C(=O)/C(=C/c2c(NCCCOC(C)C)nc3c(C)cccn3c2=O)SC1=S,12,3,-5,-21,0,3

# Bioassay records deposited in PubChem by several laboratories.
